According to ChEMBL document CHEMBL4393735, “Molecular modelling, synthesis, and biological evaluations of a 3,5-disubstituted isoxazole fatty acid analogue as a PPARα-selective agonist” (Bioorg Med Chem, 2019):
Blank lines part the entries; values can stand above or below the compound they belong to. Calls of active or inactive are those of the source.

Key:
[1] = target: T1, Peroxisome proliferator-activated receptor alpha (Mus musculus) (UniProt P23204); experiment: Agonist activity at PPARalpha in C57BL/6N mouse primary hepatocytes assessed as activation of Scd1 mRNA expression at 1 uM measured after 18 hrs by qRT-PCR analysis; type: cell-based
T1 sequence (whole entry): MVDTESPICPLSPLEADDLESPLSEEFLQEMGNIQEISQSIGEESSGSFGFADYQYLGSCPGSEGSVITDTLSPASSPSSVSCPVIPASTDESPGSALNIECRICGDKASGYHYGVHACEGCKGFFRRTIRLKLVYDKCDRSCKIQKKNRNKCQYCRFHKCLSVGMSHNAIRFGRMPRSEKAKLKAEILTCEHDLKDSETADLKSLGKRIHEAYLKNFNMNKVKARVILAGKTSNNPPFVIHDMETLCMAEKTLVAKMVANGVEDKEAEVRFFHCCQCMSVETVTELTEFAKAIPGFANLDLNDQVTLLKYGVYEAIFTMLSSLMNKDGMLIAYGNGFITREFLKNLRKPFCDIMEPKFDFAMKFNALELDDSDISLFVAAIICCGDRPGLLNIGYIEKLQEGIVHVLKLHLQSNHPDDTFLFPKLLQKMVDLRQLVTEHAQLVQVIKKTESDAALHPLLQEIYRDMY
Method in brief: (§1)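 Treatment for 18 h at 50 μM (or 1 μM for the 1 μM agents), DMSO vehicle. Harvested for qPCR. mRNA normalized to TBP by the comparative threshold method, expressed relative to DMSO control. Two biological replicates run in duplicate, mean ± SEM. Primary hepatocytes came from male C57BL/6N mice aged 7–8 weeks, isolated by portal-vein perfusion and digestion, seeded on collagen I and used on day 2. HuH-7 cells were kept in DMEM with 10% FBS and ITS.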

SGBS [2] = experiment: Induction of adipocyte differentiation in human preadipocyte derived from Simpson-Golabi-Behmel syndrome (SGBS) patient assessed as lipid accumulation at 2 uM measured for 12 days by Oil red O staining based microscopic analysis; type: functional, cell-based
Method in brief: (§2)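 Differentiation of SGBS preadipocytes was started in serum-free medium with transferrin, insulin, T3, hydrocortisol, IBMX and dexamethasone, plus 25 μM test agent, 2 μM rosiglitazone or 0.1% DMSO. On day 4 medium was switched to lack IBMX and dexamethasone, and it was renewed on day 8. Cells were fixed with 4% PFA and stained with 0.3% Oil Red O on days 0, 4, 8 and 12, then photographed.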

[3] = target: T1, Peroxisome proliferator-activated receptor alpha (Mus musculus); experiment: Agonist activity at PPARalpha in C57BL/6N mouse primary hepatocytes assessed as activation of PPARalpha mRNA expression at 1 uM measured after 18 hrs by qRT-PCR analysis; type: cell-based; method in brief: as §1
SGBS [4] = experiment: Upregulation of PPARgamma gene expression in human preadipocyte derived from Simpson-Golabi-Behmel syndrome (SGBS) patient at 2 uM measured for 12 days by qRT-PCR analysis; type: functional, cell-based
Method in brief: (§3)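 SGBS cells were differentiated with serum-free induction medium containing 25 μM test agent, 2 μM rosiglitazone or 0.1% DMSO from day 0. IBMX and dexamethasone were removed on day 4 and medium was renewed on day 8. RNA was taken on days 0, 4, 8 and 12 for qPCR, normalized to TBP and to day 0. At least three biological replicates in duplicate, two-way ANOVA with Bonferroni.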

SGBS [5] = experiment: Upregulation of CEBPA gene expression in human preadipocyte derived from Simpson-Golabi-Behmel syndrome (SGBS) patient at 2 uM measured for 12 days by qRT-PCR analysis; type: functional, cell-based; method in brief: as §3
SGBS [6] = experiment: Upregulation of ACSL1 gene expression in human preadipocyte derived from Simpson-Golabi-Behmel syndrome (SGBS) patient at 2 uM measured for 12 days by qRT-PCR analysis; type: functional, cell-based; method in brief: as §3
SGBS [7] = experiment: Upregulation of CD36 gene expression in human preadipocyte derived from Simpson-Golabi-Behmel syndrome (SGBS) patient at 2 uM measured for 12 days by qRT-PCR analysis; type: functional, cell-based; method in brief: as §3
SGBS [8] = experiment: Upregulation of FABP4 gene expression in human preadipocyte derived from Simpson-Golabi-Behmel syndrome (SGBS) patient at 2 uM measured for 12 days by qRT-PCR analysis; type: functional, cell-based; method in brief: as §3
SGBS [9] = experiment: Upregulation of PLIN1 gene expression in human preadipocyte derived from Simpson-Golabi-Behmel syndrome (SGBS) patient at 2 uM measured for 12 days by qRT-PCR analysis; type: functional, cell-based; method in brief: as §3
SGBS [10] = experiment: Upregulation of ADIPOQ gene expression in human preadipocyte derived from Simpson-Golabi-Behmel syndrome (SGBS) patient at 2 uM measured for 12 days by qRT-PCR analysis; type: functional, cell-based; method in brief: as §3
SGBS [11] = experiment: Upregulation of ANGPTL4 gene expression in human preadipocyte derived from Simpson-Golabi-Behmel syndrome (SGBS) patient at 2 uM measured for 12 days by qRT-PCR analysis; type: functional, cell-based; method in brief: as §3
[12] = target: T1, Peroxisome proliferator-activated receptor alpha (Mus musculus); experiment: Agonist activity at PPARalpha in C57BL/6N mouse primary hepatocytes assessed as activation of Srebf1 mRNA expression at 1 uM measured after 18 hrs by qRT-PCR analysis; type: cell-based; method in brief: as §1
[13] = target: T2, Peroxisome proliferator-activated receptor alpha (Homo sapiens) (UniProt Q07869); experiment: Agonist activity at PPARalpha in human Huh7 cells assessed as PPARA mRNA expression at 50 uM measured after 18 hrs by qRT-PCR analysis; type: cell-based; method in brief: as §1
T2 sequence (whole entry): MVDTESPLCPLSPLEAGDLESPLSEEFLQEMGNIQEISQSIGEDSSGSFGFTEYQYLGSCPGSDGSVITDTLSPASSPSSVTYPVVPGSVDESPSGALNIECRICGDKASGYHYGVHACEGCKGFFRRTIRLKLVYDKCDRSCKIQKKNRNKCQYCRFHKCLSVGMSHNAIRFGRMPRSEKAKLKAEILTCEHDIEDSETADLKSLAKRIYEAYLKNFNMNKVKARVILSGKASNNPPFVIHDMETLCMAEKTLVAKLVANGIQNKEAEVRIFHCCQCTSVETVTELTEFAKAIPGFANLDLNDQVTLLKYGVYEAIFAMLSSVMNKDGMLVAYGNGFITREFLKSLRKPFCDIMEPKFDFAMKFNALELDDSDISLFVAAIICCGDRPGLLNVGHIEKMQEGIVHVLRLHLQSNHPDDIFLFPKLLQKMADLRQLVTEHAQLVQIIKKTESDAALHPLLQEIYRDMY

[14] = target: T2, Peroxisome proliferator-activated receptor alpha (Homo sapiens); experiment: Agonist activity at PPARalpha in human Huh7 cells assessed as SCD1 mRNA expression at 50 uM measured after 18 hrs by qRT-PCR analysis; type: cell-based; method in brief: as §1
[15] = target: T2, Peroxisome proliferator-activated receptor alpha (Homo sapiens); experiment: Agonist activity at PPARalpha in human Huh7 cells assessed as SREBF1 mRNA expression at 50 uM measured after 18 hrs by qRT-PCR analysis; type: cell-based; method in brief: as §1
[16] = target: T1, Peroxisome proliferator-activated receptor alpha (Mus musculus); experiment: Agonist activity at PPARalpha in C57BL/6N mouse primary hepatocytes assessed as PPARA mRNA expression at 50 uM measured after 18 hrs by qRT-PCR analysis; type: cell-based; method in brief: as §1
[17] = target: T1, Peroxisome proliferator-activated receptor alpha (Mus musculus); experiment: Agonist activity at PPARalpha in C57BL/6N mouse primary hepatocytes assessed as SCD1 mRNA expression at 50 uM measured after 18 hrs by qRT-PCR analysis; type: cell-based; method in brief: as §1
[18] = target: T1, Peroxisome proliferator-activated receptor alpha (Mus musculus); experiment: Agonist activity at PPARalpha in C57BL/6N mouse primary hepatocytes assessed as SREBF1 mRNA expression at 50 uM measured after 18 hrs by qRT-PCR analysis; type: cell-based; method in brief: as §1
SGBS [19] = experiment: Upregulation of PPARgamma gene expression in human preadipocyte derived from Simpson-Golabi-Behmel syndrome (SGBS) patient at 25 uM measured for 12 days by qRT-PCR analysis; type: functional, cell-based
Method in brief: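 SGBS cells grown 4 days in biotin/D-pantothenate medium, then differentiated without FBS (apo-transferrin, insulin, T3, hydrocortisol, IBMX, dexamethasone) with 25 μM compound or 0.1 % DMSO added from day 0. After 4 days, switched to maintenance medium without IBMX/dexamethasone, renewed day 8. qPCR on days 0, 4, 8, 12, normalized to TBP (comparative threshold) and to day 0. Minimum three biological replicates in duplicate, mean ± SEM.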

SGBS [20] = experiment: Upregulation of CEBPA gene expression in human preadipocyte derived from Simpson-Golabi-Behmel syndrome (SGBS) patient at 25 uM measured for 12 days by qRT-PCR analysis; type: functional, cell-based; method in brief: as §3
SGBS [21] = experiment: Upregulation of ACSL1 gene expression in human preadipocyte derived from Simpson-Golabi-Behmel syndrome (SGBS) patient at 25 uM measured for 12 days by qRT-PCR analysis; type: functional, cell-based; method in brief: as §3
SGBS [22] = experiment: Upregulation of CD36 gene expression in human preadipocyte derived from Simpson-Golabi-Behmel syndrome (SGBS) patient at 25 uM measured for 12 days by qRT-PCR analysis; type: functional, cell-based; method in brief: as §3
SGBS [23] = experiment: Upregulation of FABP4 gene expression in human preadipocyte derived from Simpson-Golabi-Behmel syndrome (SGBS) patient at 25 uM measured for 12 days by qRT-PCR analysis; type: functional, cell-based; method in brief: as §3
SGBS [24] = experiment: Upregulation of PLIN1 gene expression in human preadipocyte derived from Simpson-Golabi-Behmel syndrome (SGBS) patient at 25 uM measured for 12 days by qRT-PCR analysis; type: functional, cell-based; method in brief: as §3
SGBS [25] = experiment: Upregulation of ADIPOQ gene expression in human preadipocyte derived from Simpson-Golabi-Behmel syndrome (SGBS) patient at 25 uM measured for 12 days by qRT-PCR analysis; type: functional, cell-based; method in brief: as §3
SGBS [26] = experiment: Upregulation of ANGPTL4 gene expression in human preadipocyte derived from Simpson-Golabi-Behmel syndrome (SGBS) patient at 25 uM measured for 12 days by qRT-PCR analysis; type: functional, cell-based; method in brief: as §3
SGBS [27] = experiment: Induction of adipocyte differentiation in human preadipocyte derived from Simpson-Golabi-Behmel syndrome (SGBS) patient assessed as lipid accumulation at 25 uM measured for 12 days by Oil red O staining based microscopic analysis; type: functional, cell-based; method in brief: as §2

- Activity [1]: inactive
- Activity [3]: Active
- Activity [12]: inactive
Structure (SMILES): CN(CCOc1ccc(CC2SC(=O)NC2=O)cc1)c1ccccn1 (configuration not stated)
- Activity (SGBS [2]): Active
- Activity (SGBS [4]): Active
- Activity (SGBS [5]): Active
- Activity (SGBS [6]): Active
- Activity (SGBS [7]): Active
- Activity (SGBS [8]): Active
- Activity (SGBS [9]): Active
- Activity (SGBS [10]): Active
- Activity (SGBS [11]): Active

- Activity [13]: inactive
- Activity [14]: inactive
- Activity [15]: inactive
- Activity [16]: Active
- Activity [17]: inactive
- Activity [18]: inactive
Structure (SMILES): CCCCC/C=C/C(=O)CCCCCCCC(=O)O
- Activity (SGBS [19]): Active
- Activity (SGBS [20]): Active
- Activity (SGBS [21]): Active
- Activity (SGBS [22]): Active
- Activity (SGBS [23]): Active
- Activity (SGBS [24]): Active
- Activity (SGBS [25]): Active
- Activity (SGBS [26]): Active
- Activity (SGBS [27]): Active
